Assay results gathered from unrelated publications.
Compare with care: the assays were run in different laboratories. In brackets after ≈: the same amount, converted by molar mass.

Cc1ccc2nc(-c3ccccc3Cl)[nH]c2c1
MIC (Staphylococcus aureus; microbial growth, broth dilution; ATCC43300 MRSA; drug-resistant strain): 256 mg/L (≈ 1050 µM)

C[C@]12CCC(=O)C(O)=C1CC[C@@H]1[C@@H]2CC[C@]2(C)C(=O)CC[C@@H]12
IC50 (HN-6; cell growth or viability; 72 h): > 20 µM

Cc1ccc2nc(-c3ccc([N+](=O)[O-])cc3)n(Cc3ccccc3Cl)c2c1
MIC (Staphylococcus aureus; microbial growth, broth dilution; ATCC43300 MRSA; drug-resistant strain): 64 mg/L (≈ 169 µM)

COC(=O)c1cc(-c2cccc(NC(=S)Nc3ccc(OC)cc3)c2)on1
MIC (Escherichia coli; microbial growth, broth dilution; ATCC25922): > 64 mg/L

OC[C@H]1O[C@@H](n2cnc3c(Cl)ncnc32)C[C@@H]1O
IC50 (Severe acute respiratory syndrome coronavirus; plaque formation, inhibitor; Vero C1008): > 300 µM

O=C(NCCc1c[nH]c2ccccc12)C(=O)c1cn(Cc2ccc(Cl)cc2)c2ccc(Br)cc12
IC50 (C4-2; cell growth or viability, MTT): > 100 µM

COC(=O)c1cc(-c2cccc(NC(=S)Nc3ccccc3Cl)c2)on1
MIC (Escherichia coli; microbial growth, broth dilution; ATCC25922): > 64 mg/L

OCC1CC(n2cnc3c(Cl)ncnc32)C1CO (stereo not shown)
IC50 (Severe acute respiratory syndrome coronavirus; plaque formation, inhibitor; Vero C1008): > 300 µM

c1cc2c(ccc3c4c([nH]c32)CCCC4)cn1
IC50 (MDA-MB-468; cell growth or viability, MTT): 7.9 µM

COC(=O)c1cc(-c2cccc(NC(=O)NCc3ccccc3)c2)on1
MIC (Escherichia coli; microbial growth, broth dilution; ATCC25922): > 64 mg/L

Nc1ncnc2c([C@@H]3N[C@H](CO)[C@@H](O)[C@H]3O)c[nH]c12
inhibition (Severe acute respiratory syndrome coronavirus; viral replication, inhibitor; Vero 76; 0.3 µM): 0.9%

CSc1ncnc2c1ncn2[C@@H]1O[C@H](CO)[C@@H](O)[C@H]1O
IC50 (Severe acute respiratory syndrome coronavirus; plaque formation, inhibitor; Vero C1008): > 300 µM

Cn1cnc2nc(NCc3ccc(Cl)c(Cl)c3)[nH]c(=O)c21
MIC (Lactobacillus acidophilus; microbial growth, agar dilution; 48 h): 8 mg/L (≈ 24.7 µM)

COC(=O)c1cc(-c2cccc(NC(=S)Nc3ccc(F)c(Cl)c3)c2)on1
MIC (Escherichia coli; microbial growth, broth dilution; ATCC25922): > 64 mg/L

Cc1ccc2nc(-c3ccc([N+](=O)[O-])cc3)n(Cc3ccccc3)c2c1
MIC (Staphylococcus aureus; microbial growth, broth dilution; ATCC43300 MRSA; drug-resistant strain): 16 mg/L (≈ 46.6 µM)

CCOC(=O)c1nnn(-c2cccc(NC(=O)Nc3ccc(Cl)c(Cl)c3)c2)c1C
MIC (Escherichia coli; microbial growth, broth dilution; ATCC25922): > 64 mg/L

C=CCn1c(-c2ccc(OC)c(OC)c2)nc2ccccc21
MIC (Staphylococcus aureus; microbial growth, broth dilution; ATCC43300 MRSA; drug-resistant strain): 128 mg/L (≈ 435 µM)

COC(=O)c1cc(-c2cccc(NC(=O)Nc3ccc(OC)cc3)c2)on1
MIC (Escherichia coli; microbial growth, broth dilution; ATCC25922): > 64 mg/L

COc1ccc(-c2nc3ccccc3[nH]2)cc1O
MIC (Staphylococcus aureus; microbial growth, broth dilution; ATCC43300 MRSA; drug-resistant strain): 256 mg/L (≈ 1070 µM)

CCOC(=O)c1cc(-c2cccc(NC(=O)Nc3ccc(Cl)c(Cl)c3)c2)on1
MIC (Escherichia coli; microbial growth, broth dilution; ATCC25922): > 64 mg/L

OCC(CO)CCn1cnc2c(Cl)ncnc21
IC50 (Severe acute respiratory syndrome coronavirus; plaque formation, inhibitor; Vero C1008): > 300 µM

Cc1ccc2nc(-c3ccc(Cl)cc3Cl)[nH]c2c1
MIC (Staphylococcus aureus; microbial growth, broth dilution; ATCC43300 MRSA; drug-resistant strain): 128 mg/L (≈ 462 µM)

CCCCCCNC(=S)Nc1cccc(-c2cc(C(=O)OC)no2)c1
MIC (Escherichia coli; microbial growth, broth dilution; ATCC25922): > 64 mg/L

CSc1ccc(-c2nc3ccccc3[nH]2)cc1
MIC (Staphylococcus aureus; microbial growth, broth dilution; ATCC43300 MRSA; drug-resistant strain): 32 mg/L (≈ 133 µM)

O=C(NCCc1c[nH]c2ccccc12)C(=O)c1cn(Cc2ccc(Cl)cc2)c2ccccc12
IC50 (C4-2; cell growth or viability, MTT): > 100 µM
